In article PMC4186986 (Acta Pharmacologica Sinica, 2014):

Tests used:
Type in all cases: cell-based
[1] = system: cyclin A, cyclin E, CDK2 in MDA-MB-231 cells; test: Western blot of cell cycle regulatory proteins; settings: MDA-MB-231, 48 h; compounds together with 1 nmol/L E2
Outline: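 MDA-MB-231 cells in DMEM/F12 with 10% charcoal-stripped FBS, seeded at 2×10^5 cells/well, treated 48 h with 1 nmol/L E2 plus test compound at several concentrations. Run on 12% SDS-PAGE, transferred to PVDF, probed overnight at 4 °C for cyclin A, cyclin E and CDK2, with ECL detection. GAPDH served as loading control; three independent experiments.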

MCF-7 cells = test: MTT anti-proliferation assay, MCF-7; settings: Homo sapiens, MCF7, 48 h, read-out: MCF-7 inhibition (%)
Outline: (§1)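 MCF-7 or MDA-MB-231 cells seeded at 10^5 cells/mL in phenol red-free DMEM/F12 with 10% charcoal-stripped FBS. Exposed to test compound at 0.01–100 μmol/L for 48 h (37 °C, 5% CO2), then MTT (5 mg/mL stock) for 4 h. Formazan dissolved in DMSO; absorbance read at 570 nm. Inhibition taken relative to DMSO-treated cells set as 100% viability; single-point values at 100 μmol/L final.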

MDA-MB-231 cells = test: MTT anti-proliferation assay, MDA-MB-231; settings: Homo sapiens, MDA-MB-231, 48 h, read-out: MDA-MB-231 inhibition (%)
Outline: as §1

Row | SMILES | expression level of CDK2 [1] | expression level of cyclin A [1] | expression level of cyclin E [1] | inhibition at 100 µM (MCF-7 cells) | inhibition at 100 µM (MDA-MB-231 cells)
1 | C[C@]12CC[C@@H]3c4ccc(O)cc4CC[C@H]3[C@@H]1CC[C@@H]2O [Estradiol, 17β-estrodial] | increased the expression | increased the expression | increased the expression |  | 
2 | CC/C(=C(\c1ccccc1)c1ccc(OCCN(C)C)cc1)c1ccccc1 [Tamoxifen] |  |  |  | 93.3% | 80.5%
